Test results reported in ChEMBL document CHEMBL3352666, “Human Toll-like receptor 8-selective agonistic activities in 1-alkyl-1H-benzimidazol-2-amines” (J Med Chem, 2014).
Activity calls are given as the source filed them. The calls are words filed in the database; no cut-off is given here.

Key:
Format in all cases: cell-based
[1] = target: Toll-like receptor 3 (Homo sapiens) (UniProt O15455); assay: Agonist activity at human TLR3 stably expressed in HEK293 cells co-expressing secreted alkaline phosphatase assessed as NF-kappaB induction by liquid handler-assisted reporter gene assay
Outline: (§1)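 HEK293 reporter cells stably co-transfected with the respective human TLR or NOD receptor plus NF-κB/AP-1-driven secreted alkaline phosphatase, kept in selection medium. About 10^5 cells/ml were incubated with graded concentrations of test compound in 384-well format. Supernatant sAP was read colorimetrically at 620 nm with an alkaline phosphatase-specific chromogen in detection medium.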

[2] = target: T1, Nucleotide-binding oligomerization domain-containing protein 1 (Homo sapiens) (UniProt Q9Y239); assay: Agonist activity at human NOD1 stably expressed in HEK293 cells co-expressing secreted alkaline phosphatase assessed as NF-kappaB induction by liquid handler-assisted reporter gene assay; outline: as §1
T1 sequence (whole entry): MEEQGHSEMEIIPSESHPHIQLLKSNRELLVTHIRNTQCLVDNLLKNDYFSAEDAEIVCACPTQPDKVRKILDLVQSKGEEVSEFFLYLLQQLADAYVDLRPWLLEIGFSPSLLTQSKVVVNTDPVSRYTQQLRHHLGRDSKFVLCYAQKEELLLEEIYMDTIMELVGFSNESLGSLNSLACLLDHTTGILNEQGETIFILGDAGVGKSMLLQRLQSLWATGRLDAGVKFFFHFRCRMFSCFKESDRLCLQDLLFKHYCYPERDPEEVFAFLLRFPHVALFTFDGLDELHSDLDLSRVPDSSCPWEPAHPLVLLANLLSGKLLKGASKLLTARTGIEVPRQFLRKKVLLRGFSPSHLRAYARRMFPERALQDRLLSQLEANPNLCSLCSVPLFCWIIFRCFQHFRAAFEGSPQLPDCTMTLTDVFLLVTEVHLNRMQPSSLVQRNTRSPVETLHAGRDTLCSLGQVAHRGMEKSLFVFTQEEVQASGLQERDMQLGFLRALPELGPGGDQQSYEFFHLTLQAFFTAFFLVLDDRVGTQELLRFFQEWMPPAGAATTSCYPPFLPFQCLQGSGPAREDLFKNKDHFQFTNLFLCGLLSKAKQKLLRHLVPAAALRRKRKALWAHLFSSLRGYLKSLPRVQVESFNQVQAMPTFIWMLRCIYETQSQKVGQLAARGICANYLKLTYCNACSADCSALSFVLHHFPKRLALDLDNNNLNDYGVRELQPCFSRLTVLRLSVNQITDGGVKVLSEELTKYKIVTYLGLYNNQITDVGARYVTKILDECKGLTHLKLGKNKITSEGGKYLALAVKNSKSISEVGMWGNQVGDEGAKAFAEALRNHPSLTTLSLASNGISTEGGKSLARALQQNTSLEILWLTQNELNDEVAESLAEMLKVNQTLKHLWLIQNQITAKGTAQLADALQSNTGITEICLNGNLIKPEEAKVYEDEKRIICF

[3] = target: T2, Toll-like receptor 8 (Homo sapiens, UniProt Q9NR97); assay: Agonist activity at human TLR8 stably expressed in HEK293 cells co-expressing secreted alkaline phosphatase assessed as NF-kappaB induction by liquid handler-assisted reporter gene assay; outline: as §1
T2 sequence (Q9NR97 whole entry): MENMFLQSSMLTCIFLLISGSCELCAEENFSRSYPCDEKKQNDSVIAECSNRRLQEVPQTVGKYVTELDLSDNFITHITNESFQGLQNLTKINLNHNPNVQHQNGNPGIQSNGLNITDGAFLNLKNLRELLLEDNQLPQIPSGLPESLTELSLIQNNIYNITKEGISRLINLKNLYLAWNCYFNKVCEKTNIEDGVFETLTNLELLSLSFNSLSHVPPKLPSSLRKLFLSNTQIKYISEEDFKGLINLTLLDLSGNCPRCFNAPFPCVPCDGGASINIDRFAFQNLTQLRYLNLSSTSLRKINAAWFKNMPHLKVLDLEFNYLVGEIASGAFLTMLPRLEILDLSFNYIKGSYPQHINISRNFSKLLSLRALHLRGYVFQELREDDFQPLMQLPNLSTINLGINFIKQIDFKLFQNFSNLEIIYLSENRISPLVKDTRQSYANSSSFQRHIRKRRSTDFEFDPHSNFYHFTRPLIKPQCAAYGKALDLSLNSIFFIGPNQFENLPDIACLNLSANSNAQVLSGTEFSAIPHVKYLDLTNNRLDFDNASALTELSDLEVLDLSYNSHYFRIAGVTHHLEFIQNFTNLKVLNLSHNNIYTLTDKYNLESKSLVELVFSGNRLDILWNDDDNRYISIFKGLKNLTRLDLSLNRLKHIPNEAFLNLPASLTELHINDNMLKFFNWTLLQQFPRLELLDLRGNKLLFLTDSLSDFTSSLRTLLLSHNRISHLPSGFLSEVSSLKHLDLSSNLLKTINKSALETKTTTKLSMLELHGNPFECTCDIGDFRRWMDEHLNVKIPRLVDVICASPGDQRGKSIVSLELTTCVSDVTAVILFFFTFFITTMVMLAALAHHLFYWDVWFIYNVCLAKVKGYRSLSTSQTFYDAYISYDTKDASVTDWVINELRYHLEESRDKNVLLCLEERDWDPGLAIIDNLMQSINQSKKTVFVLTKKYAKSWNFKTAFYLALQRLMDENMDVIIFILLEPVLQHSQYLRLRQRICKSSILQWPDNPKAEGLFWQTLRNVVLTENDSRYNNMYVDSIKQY

[4] = target: Toll-like receptor 4 (Homo sapiens) (UniProt O00206); assay: Agonist activity at human TLR4 stably expressed in HEK293 cells co-expressing secreted alkaline phosphatase assessed as NF-kappaB induction by liquid handler-assisted reporter gene assay; outline: as §1
[5] = target: Toll-like receptor 2 (Homo sapiens) (UniProt O60603); assay: Agonist activity at human TLR2 stably expressed in HEK293 cells co-expressing secreted alkaline phosphatase assessed as NF-kappaB induction by liquid handler-assisted reporter gene assay; outline: as §1
[6] = target: Nucleotide-binding oligomerization domain-containing protein 2 (Homo sapiens, UniProt Q9HC29); assay: Agonist activity at human NOD2 stably expressed in HEK293 cells co-expressing secreted alkaline phosphatase assessed as NF-kappaB induction by liquid handler-assisted reporter gene assay; outline: as §1
[7] = target: Toll-like receptor 5 (Homo sapiens) (UniProt O60602); assay: Agonist activity at human TLR5 stably expressed in HEK293 cells co-expressing secreted alkaline phosphatase assessed as NF-kappaB induction by liquid handler-assisted reporter gene assay; outline: as §1
Sequence of Toll-like receptor 5 (Homo sapiens) (O60602 whole entry): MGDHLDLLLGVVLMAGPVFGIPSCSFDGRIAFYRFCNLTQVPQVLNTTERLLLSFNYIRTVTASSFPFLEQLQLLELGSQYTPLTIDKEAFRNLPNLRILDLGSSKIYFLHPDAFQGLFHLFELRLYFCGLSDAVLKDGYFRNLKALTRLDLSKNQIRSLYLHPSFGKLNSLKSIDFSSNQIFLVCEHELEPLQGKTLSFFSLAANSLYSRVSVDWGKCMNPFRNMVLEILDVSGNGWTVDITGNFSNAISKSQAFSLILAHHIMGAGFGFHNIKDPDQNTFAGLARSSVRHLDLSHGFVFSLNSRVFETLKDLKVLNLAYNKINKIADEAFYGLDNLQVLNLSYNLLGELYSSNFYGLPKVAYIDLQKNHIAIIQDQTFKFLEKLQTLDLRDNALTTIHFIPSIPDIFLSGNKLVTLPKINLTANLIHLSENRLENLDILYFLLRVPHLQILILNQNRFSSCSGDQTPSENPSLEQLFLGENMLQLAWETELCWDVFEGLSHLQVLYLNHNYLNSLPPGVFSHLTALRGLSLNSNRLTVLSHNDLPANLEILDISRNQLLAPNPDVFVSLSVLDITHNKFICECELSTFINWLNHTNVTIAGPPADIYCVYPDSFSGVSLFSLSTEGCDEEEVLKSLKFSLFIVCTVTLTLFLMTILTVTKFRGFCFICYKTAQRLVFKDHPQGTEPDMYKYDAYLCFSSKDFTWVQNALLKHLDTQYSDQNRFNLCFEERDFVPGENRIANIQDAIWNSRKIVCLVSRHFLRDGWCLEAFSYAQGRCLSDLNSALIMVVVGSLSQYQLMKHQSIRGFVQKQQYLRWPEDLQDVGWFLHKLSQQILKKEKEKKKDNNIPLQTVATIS

Sequence of Toll-like receptor 3 (Homo sapiens) (O15455 whole entry): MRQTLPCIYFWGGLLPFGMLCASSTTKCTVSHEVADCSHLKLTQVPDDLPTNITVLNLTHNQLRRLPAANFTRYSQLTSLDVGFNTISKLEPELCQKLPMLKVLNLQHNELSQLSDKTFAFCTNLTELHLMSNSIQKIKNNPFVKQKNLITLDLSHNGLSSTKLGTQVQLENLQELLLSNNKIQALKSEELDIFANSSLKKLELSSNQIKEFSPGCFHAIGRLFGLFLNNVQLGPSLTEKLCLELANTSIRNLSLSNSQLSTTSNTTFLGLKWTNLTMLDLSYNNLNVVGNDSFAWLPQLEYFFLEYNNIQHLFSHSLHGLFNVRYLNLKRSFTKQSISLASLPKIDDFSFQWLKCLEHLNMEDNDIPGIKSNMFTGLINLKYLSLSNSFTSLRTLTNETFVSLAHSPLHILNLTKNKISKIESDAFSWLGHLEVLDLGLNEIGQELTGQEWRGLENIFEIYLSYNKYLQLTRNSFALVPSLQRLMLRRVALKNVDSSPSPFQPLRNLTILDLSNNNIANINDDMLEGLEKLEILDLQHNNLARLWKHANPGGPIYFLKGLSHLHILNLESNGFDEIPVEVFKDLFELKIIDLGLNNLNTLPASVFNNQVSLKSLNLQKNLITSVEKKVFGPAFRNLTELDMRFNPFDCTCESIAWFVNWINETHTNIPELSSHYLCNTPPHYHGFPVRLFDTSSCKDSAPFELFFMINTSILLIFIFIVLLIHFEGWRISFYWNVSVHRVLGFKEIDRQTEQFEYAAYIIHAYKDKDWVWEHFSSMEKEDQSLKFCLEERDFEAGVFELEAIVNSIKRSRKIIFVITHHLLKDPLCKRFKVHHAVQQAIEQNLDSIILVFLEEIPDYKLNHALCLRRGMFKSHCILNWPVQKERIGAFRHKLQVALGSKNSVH
Sequence of Toll-like receptor 4 (Homo sapiens) (O00206 whole entry): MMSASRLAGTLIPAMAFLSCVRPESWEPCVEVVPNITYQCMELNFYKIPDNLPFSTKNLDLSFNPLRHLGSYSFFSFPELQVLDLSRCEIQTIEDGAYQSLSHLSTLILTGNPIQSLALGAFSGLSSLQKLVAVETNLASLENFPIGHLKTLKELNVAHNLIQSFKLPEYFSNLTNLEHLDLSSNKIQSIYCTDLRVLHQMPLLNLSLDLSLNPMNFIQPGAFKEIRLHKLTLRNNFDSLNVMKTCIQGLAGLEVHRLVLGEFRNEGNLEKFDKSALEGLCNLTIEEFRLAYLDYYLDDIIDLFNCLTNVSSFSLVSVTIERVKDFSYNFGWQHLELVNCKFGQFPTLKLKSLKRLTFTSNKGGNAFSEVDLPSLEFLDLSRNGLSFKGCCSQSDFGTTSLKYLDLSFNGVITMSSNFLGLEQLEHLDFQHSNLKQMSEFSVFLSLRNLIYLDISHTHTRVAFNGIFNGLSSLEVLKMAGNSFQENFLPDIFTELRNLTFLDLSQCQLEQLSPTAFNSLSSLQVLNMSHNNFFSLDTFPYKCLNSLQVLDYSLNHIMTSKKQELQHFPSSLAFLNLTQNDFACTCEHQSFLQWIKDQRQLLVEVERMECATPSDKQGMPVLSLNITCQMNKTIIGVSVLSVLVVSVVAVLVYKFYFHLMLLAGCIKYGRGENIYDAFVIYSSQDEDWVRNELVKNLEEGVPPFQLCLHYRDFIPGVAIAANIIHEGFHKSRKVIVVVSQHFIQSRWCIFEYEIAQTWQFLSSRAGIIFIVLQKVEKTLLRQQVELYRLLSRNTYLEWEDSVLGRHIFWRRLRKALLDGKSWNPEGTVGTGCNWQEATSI
Sequence of Nucleotide-binding oligomerization domain-containing protein 2 (Q9HC29 whole entry, the tested form may be a part): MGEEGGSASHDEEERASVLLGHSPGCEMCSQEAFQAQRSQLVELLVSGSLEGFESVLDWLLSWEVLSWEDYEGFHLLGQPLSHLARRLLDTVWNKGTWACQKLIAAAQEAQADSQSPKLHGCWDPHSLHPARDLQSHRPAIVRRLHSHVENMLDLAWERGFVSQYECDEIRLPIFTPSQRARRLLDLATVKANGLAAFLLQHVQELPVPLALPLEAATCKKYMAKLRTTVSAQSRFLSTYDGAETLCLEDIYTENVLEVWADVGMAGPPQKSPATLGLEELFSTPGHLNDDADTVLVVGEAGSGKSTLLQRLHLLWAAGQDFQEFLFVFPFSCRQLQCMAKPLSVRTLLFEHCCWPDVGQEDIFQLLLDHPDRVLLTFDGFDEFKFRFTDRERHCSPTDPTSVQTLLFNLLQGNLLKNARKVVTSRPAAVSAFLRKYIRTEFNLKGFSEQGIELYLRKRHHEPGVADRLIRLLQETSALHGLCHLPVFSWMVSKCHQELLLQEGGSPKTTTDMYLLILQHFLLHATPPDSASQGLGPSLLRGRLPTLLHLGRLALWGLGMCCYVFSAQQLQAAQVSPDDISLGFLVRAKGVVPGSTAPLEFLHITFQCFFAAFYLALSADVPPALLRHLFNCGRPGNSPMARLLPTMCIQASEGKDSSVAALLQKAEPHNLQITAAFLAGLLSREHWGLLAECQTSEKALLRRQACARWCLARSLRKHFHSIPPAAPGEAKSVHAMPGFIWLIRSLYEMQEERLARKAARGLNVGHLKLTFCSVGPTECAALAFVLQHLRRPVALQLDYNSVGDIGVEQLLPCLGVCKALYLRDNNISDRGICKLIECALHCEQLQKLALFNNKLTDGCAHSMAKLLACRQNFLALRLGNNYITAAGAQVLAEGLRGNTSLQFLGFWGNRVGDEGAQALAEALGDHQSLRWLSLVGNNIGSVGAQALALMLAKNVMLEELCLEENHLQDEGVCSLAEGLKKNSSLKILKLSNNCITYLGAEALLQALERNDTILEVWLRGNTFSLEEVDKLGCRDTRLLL
Sequence of Toll-like receptor 2 (Homo sapiens) (O60603 whole entry, the tested form may be a part): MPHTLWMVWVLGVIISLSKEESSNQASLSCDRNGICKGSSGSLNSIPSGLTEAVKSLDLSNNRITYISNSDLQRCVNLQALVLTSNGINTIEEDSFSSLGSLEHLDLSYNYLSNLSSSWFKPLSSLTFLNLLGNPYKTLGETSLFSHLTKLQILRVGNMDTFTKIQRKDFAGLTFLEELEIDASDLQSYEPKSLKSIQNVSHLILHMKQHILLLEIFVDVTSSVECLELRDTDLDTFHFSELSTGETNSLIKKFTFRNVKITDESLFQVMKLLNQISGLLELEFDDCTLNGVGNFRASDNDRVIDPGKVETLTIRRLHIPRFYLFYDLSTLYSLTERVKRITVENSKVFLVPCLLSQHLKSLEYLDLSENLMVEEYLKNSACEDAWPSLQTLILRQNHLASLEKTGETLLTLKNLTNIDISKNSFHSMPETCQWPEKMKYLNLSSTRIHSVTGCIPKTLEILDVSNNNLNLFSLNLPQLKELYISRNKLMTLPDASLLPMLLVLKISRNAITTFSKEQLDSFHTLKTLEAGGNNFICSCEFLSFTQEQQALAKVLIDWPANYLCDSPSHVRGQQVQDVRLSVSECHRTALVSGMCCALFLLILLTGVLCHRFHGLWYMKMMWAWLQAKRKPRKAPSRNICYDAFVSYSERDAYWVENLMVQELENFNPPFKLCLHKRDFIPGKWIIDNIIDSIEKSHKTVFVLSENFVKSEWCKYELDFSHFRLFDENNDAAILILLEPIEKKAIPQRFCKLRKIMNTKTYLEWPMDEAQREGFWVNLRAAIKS

| Compound | Activity [1] | Activity [2] | EC50 [3] | Activity [4] | Activity [5] | Activity [6] | Activity [7] |
| --- | --- | --- | --- | --- | --- | --- | --- |
| CCCCCn1c(N)nc2c(F)cccc21 | inactive | inactive | Not Active | inactive | inactive | inactive | inactive |
| CCCCCn1c(N)nc2c([N+](=O)[O-])cccc21 | inactive | inactive | Not Active | inactive | inactive | inactive | inactive |
| CCCCCn1c(N)nc2c(C(F)(F)F)cccc21 | inactive | inactive | Not Active | inactive | inactive | inactive | inactive |
| CCCCCn1c(N)nc2c(Cc3ccccc3)cccc21 | inactive | inactive | Not Active | inactive | inactive | inactive | inactive |
| CCCCCn1c(N)nc2c(-c3ccccc3)cccc21 | inactive | inactive | Not Active | inactive | inactive | inactive | inactive |
| CCCCCn1c(N)nc2c(OCc3ccccc3)cccc21 | inactive | inactive | Not Active | inactive | inactive | inactive | inactive |
| CCCCCn1c(N)nc2cnccc21 | inactive | inactive | Not Active | inactive | inactive | inactive | inactive |
| CCCCCn1c(N)nc2cccnc21 | inactive | inactive | Not Active | inactive | inactive | inactive | inactive |
| CCCCCn1c(N)nc2c(Br)cccc21 | inactive | inactive | Not Active | inactive | inactive | inactive | inactive |
| CCCCCn1c(N)nc2cc3ccccc3cc21 | inactive | inactive | Not Active | inactive | inactive | inactive | inactive |
| CCCCCn1c(N)nc2c(C)cccc21 | inactive | inactive | – | inactive | inactive | inactive | inactive |
| Nc1nc2ccccc2n1Cc1ccccc1 | inactive | inactive | Not Active | inactive | inactive | inactive | inactive |
| CCCCCn1c(N)nc2ccc3ccccc3c21 | inactive | inactive | Not Active | inactive | inactive | inactive | inactive |
| CCCCC1C(N)=Nc2ccccc21.Cl (stereo unspecified) | inactive | inactive | ND(Unstable) | inactive | inactive | inactive | inactive |
| CCCCCn1c(N)nc2ncccc21 | inactive | inactive | Not Active | inactive | inactive | inactive | inactive |
| CCCCOC(=O)n1c(N)nc2ccccc21 | inactive | inactive | Not Active | inactive | inactive | inactive | inactive |
| CCCCC1(O)C(N)=Nc2ccccc21 (stereo unspecified) | inactive | inactive | Not Active | inactive | inactive | inactive | inactive |
| CCCCCn1c(NC(C)=O)nc2ccccc21 | inactive | inactive | Not Active | inactive | inactive | inactive | inactive |
| CCCCCn1c(N)nc2c(Cl)cccc21 | inactive | inactive | Not Active | inactive | inactive | inactive | inactive |
| CCCCCn1c(N)nc2ccncc21 | inactive | inactive | Not Active | inactive | inactive | inactive | inactive |
| NCc1cccc(Cn2c(N)nc3ccccc32)c1 | inactive | inactive | Not Active | inactive | inactive | inactive | inactive |
